The target in series [1] is T1, Metabotropic glutamate receptor 1 (Homo sapiens, UniProt Q13255). Kind of series: Positive allosteric modulation of human mGlu1 receptor in HEK293 cells assessed as potentiation of glutamate-induced calcium mobiliztion by Fluo-4AM dye based fluorescence analysis. The following applies: read-out: EC50. The series is classed as functional, cell-based.
Target sequence in this assay (Q13255 whole entry): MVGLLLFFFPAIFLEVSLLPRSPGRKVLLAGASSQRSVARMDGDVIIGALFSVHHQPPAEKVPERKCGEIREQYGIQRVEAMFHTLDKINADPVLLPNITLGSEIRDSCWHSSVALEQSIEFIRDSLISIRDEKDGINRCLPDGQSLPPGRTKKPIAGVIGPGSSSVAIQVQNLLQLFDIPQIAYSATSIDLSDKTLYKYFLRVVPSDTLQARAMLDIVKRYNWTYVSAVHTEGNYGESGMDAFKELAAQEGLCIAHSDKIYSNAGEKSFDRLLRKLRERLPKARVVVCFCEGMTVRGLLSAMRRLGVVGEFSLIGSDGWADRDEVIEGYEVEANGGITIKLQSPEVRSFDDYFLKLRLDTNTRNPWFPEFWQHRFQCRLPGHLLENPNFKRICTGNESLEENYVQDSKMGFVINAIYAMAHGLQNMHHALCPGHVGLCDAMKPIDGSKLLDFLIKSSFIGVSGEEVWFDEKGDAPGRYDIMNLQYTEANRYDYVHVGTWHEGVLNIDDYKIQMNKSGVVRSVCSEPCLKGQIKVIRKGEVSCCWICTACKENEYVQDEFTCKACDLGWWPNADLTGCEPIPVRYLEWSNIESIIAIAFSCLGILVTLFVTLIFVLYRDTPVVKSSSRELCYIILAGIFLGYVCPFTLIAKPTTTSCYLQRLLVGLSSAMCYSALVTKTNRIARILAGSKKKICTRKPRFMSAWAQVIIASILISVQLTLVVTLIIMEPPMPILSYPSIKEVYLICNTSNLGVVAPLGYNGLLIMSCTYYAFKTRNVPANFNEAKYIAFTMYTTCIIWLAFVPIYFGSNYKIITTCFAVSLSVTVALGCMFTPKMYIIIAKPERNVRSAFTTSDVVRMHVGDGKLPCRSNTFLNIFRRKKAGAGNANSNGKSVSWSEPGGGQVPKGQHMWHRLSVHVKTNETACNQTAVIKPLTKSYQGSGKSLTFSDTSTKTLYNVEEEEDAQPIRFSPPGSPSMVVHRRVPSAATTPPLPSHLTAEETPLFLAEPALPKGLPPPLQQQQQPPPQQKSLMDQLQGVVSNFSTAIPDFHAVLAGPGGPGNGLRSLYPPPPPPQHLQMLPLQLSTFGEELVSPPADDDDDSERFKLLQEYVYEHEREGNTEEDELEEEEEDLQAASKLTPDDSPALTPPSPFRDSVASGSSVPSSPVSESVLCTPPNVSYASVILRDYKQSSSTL
For series [2], the target named is T1, Metabotropic glutamate receptor 1. The experiment in a line: Positive allosteric modulation of human mGlu1 receptor in HEK293 cells assessed as potentiation of glutamate-induced calcium mobiliztion by Fluo-4AM dye based fluorescence analysis relative to glutamate. The series is classed as functional, cell-based.
Target sequence in this assay (Q13255 19-1194 limits assumed): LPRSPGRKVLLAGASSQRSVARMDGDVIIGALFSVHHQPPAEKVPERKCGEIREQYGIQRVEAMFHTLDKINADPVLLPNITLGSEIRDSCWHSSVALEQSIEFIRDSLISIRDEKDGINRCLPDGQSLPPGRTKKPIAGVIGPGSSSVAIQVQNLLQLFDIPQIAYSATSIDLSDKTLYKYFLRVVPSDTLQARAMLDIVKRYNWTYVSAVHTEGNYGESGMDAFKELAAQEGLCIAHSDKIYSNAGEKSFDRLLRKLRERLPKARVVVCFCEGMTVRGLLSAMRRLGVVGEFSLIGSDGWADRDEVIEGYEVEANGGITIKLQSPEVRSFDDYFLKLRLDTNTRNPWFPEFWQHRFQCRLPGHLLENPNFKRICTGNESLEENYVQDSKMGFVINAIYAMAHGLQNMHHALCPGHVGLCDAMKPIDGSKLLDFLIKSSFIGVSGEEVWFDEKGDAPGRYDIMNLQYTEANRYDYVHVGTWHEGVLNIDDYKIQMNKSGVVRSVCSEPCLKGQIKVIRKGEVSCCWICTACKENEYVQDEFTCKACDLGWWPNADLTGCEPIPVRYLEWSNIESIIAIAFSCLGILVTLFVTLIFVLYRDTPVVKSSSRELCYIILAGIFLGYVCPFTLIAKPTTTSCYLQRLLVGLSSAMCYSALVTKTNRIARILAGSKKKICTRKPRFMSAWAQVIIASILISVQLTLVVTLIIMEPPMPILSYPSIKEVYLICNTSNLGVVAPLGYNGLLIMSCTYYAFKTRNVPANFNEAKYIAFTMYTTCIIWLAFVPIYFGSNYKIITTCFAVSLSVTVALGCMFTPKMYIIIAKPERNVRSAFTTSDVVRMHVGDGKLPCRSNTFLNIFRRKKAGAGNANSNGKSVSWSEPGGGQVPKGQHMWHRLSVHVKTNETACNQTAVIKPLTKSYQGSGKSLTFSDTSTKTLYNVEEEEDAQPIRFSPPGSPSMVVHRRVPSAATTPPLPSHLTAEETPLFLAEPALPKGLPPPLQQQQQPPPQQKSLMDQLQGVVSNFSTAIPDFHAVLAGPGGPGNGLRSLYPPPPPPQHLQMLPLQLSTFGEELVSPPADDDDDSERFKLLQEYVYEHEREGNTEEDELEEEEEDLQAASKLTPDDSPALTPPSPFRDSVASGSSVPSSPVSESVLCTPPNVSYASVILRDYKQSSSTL
Series [3] relates to Plasma. Kind of series: Drug level in human plasma treated with N-(3-chloro-4-(5-chloro-1,3-dioxoisoindolin-2-yl)phenyl)-3-methylfuran-2-carboxamide at 10 uM after 4 hrs by mass spectrometry. It is filed as ADME, cell-free. An outline of the steps:
(§1)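 Compound incubated at 10 μM in rat or human plasma at 37 °C. Samples taken at 0 and 4 h were analysed by mass spectrometry for parent and metabolites.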

Series [4] deals with Plasma. The experiment in a line: Drug level in rat plasma treated with N-(3-chloro-4-(5-chloro-1,3-dioxoisoindolin-2-yl)phenyl)-3-methylfuran-2-carboxamide at 10 uM after 4 hrs by mass spectrometry. The series is classed as ADME, cell-free. In short, it runs like this:
as §1

For series [5], the target named is T2, Metabotropic glutamate receptor 4 (Homo sapiens, UniProt Q14833). The experiment in a line: Positive allosteric modulation of human mGlu4 receptor assessed as potentiation of glutamate-induced calcium mobiliztion by cell based assay. The series is classed as functional.
Series [6] has as its target T2, Metabotropic glutamate receptor 4. The experiment in a line: Positive allosteric modulation of human mGlu4 receptor assessed as potentiation of glutamate-induced calcium mobiliztion by cell based assay relative to PHCCC.
The species named for another series is Homo sapiens. The experiment in a line: Selectivity index, ratio of EC50 for human mGlu4 receptor to EC50 for human mGlu1 receptor.

T2 sequence (Q14833 whole entry): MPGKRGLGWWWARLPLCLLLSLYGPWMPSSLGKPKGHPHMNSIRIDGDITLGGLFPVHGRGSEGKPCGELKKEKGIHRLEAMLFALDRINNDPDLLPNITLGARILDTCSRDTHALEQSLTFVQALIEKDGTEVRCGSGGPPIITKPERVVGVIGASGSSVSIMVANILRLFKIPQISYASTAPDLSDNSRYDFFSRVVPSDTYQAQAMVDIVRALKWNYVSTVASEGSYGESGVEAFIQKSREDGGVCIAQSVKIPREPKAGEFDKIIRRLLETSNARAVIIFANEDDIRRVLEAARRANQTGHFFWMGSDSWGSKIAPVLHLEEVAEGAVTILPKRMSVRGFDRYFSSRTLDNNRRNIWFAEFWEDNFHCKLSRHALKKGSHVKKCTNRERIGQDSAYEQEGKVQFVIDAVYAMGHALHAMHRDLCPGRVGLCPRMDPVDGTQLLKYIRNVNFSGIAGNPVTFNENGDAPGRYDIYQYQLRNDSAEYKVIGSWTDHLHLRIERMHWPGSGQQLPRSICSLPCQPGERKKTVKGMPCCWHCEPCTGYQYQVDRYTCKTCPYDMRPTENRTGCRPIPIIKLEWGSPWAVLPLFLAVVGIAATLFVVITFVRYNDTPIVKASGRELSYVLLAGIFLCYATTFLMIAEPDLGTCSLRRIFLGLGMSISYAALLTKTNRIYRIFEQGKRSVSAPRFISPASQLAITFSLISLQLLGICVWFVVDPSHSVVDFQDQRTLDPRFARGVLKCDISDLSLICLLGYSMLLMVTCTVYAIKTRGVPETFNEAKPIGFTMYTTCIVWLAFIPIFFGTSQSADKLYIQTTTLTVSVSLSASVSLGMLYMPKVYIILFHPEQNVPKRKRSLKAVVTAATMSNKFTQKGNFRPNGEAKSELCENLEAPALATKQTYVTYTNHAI

In the case of `O=C(Nc1ccc(N2C(=O)c3ccccc3C2=O)c(Cl)c1)c1ccc(Cl)o1`, the EC50 in series [1] was > 10 µM. Further, the %max in series [2] turned out to be 55%. Regarding `O=C(Nc1ccc(N2C(=O)c3ccccc3C2=O)c(Cl)c1)c1cn[nH]c1`, in series [1], the EC50 was > 10 µM.

On to `O=C(Nc1ccc(N2C(=O)c3ccccc3C2=O)c(Cl)c1)c1ccc[nH]1`, for which the EC50 in series [1] was > 10 µM. `O=C(Nc1ccc(N2C(=O)c3ccccc3C2=O)c(Cl)c1)c1cscn1`: the EC50 in series [1] was determined as 4.47 µM. In addition, in series [2], the %max turned out to be 107%.

As for `Cc1ccoc1C(=O)Nc1ccc(NC(=O)c2ccc(Cl)cc2C(=O)O)c(Cl)c1`, the Drug metabolism result in the series on Plasma [3] and in the series on Plasma [4] was “metabolite_detected” each time. As to `CCc1ccc(C(=O)Nc2ccc(N3C(=O)c4ccccc4C3=O)c(Cl)c2)o1`, the EC50 in series [1] is > 10 µM. The %max in series [2] was 30%. `O=C(Nc1ccc(N2C(=O)c3ccccc3C2=O)c(Cl)c1)c1ccc(-c2ccccc2)o1`: the EC50 in series [1] was > 10 µM. The %max in series [2] was determined as 30%. In the case of `O=C(Nc1ccc(N2C(=O)c3ccccc3C2=O)c(Cl)c1)c1csnn1`, the EC50 in series [1] was > 10 µM. For the same compound, in series [2], the %max came to 39%. As to `CC(C)(C)c1ccc(C(=O)Nc2ccc(N3C(=O)c4ccccc4C3=O)c(Cl)c2)o1`, in series [1], the EC50 was > 10 µM.

For `O=C(Nc1ccc(N2C(=O)c3ccccc3C2=O)c(Cl)c1)c1ccc(C(F)(F)F)o1`, the EC50 in series [1] was > 10 µM. Also, in series [2], the %max was found to be 43%. Regarding `O=C(Nc1ccc(N2C(=O)c3ccccc3C2=O)c(Cl)c1)c1cnn[nH]1`, the EC50 in series [1] is > 10 µM.

On to `O=C(Nc1ccc(N2C(=O)c3ccccc3C2=O)c(Cl)c1)c1occc1-c1ccccc1`, for which the EC50 in series [1] was > 10 µM. Turning to `Cc1cc(C)c(C(=O)Nc2ccc(N3C(=O)c4ccccc4C3=O)c(Cl)c2)o1`, in series [1], the EC50 is > 10 µM.

For `CN(C)Cc1ccc(C(=O)Nc2ccc(N3C(=O)c4ccccc4C3=O)c(Cl)c2)o1`, in series [1], the EC50 is > 10 µM. Consider `O=C(Nc1ccc(N2C(=O)c3ccccc3C2=O)c(Cl)c1)c1ccc(Br)o1`, for which the EC50 in series [1] is > 10 µM. Besides, the %max in series [2] was found to be 45%.

As to `O=C(Nc1ccc(N2C(=O)c3ccccc3C2=O)c(Cl)c1)c1cocn1`, the EC50 in series [1] was > 10 µM. As for `O=C(Nc1ccc(N2C(=O)c3ccccc3C2=O)c(Cl)c1)c1cc2ccccc2o1`, the EC50 in series [1] is > 10 µM.

For `Cc1ccoc1C(=O)Nc1ccc(N2C(=O)c3cccc(C)c3C2=O)c(Cl)c1`, the EC50 in series [5] (read-out: EC50) is 0.62 µM; in series [1] it was 0.0243 µM. The %max turned out to be 153% in series [6] and 86% in series [2]. In addition, the Ratio EC50 in the series listed under Homo sapiens amounted to 25.5. In the case of `O=C(Nc1ccc(N2C(=O)c3ccccc3C2=O)c(Cl)c1)c1cncs1`, in series [1], the EC50 was > 10 µM. In the case of `Cc1ccc(C(=O)Nc2ccc(N3C(=O)c4ccccc4C3=O)c(Cl)c2)o1`, in series [1], the EC50 is > 10 µM. The %max in series [2] came out at 60%. On to `O=C(Nc1ccc(N2C(=O)c3ccccc3C2=O)c(Cl)c1)c1ccco1`, for which the EC50 in series [1] turned out to be 0.55 µM. Further, in series [2], the %max was 76%. As to `Cc1ccoc1C(=O)Nc1ccc(N2C(=O)c3ccc(F)cc3C2=O)c(Cl)c1`, the values for the EC50 in series [5] (read-out: EC50), in series [5] (read-out: pEC50 (converted)) and in series [1] were 0.712 µM, 0.724 µM and 0.0241 µM, respectively. Moreover, the %max was 97% in series [6] and 88% in series [2]. For the same compound, the Ratio EC50 in the series listed under Homo sapiens amounted to 29.7.

`O=C(Nc1ccc(N2C(=O)c3ccccc3C2=O)c(Cl)c1)c1cccs1`: the EC50 in series [1] is > 10 µM. Turning to `Cc1ccc2c(c1)C(=O)N(c1ccc(NC(=O)c3occc3C)cc1Cl)C2=O`, the EC50 in series [5] (read-out: EC50) amounted to 0.323 µM; in series [1], 0.0544 µM. For the same compound, the %max was determined as 69% in series [6] and 86% in series [2]. In the series listed under Homo sapiens, the Ratio EC50 worked out at 5.9. In the case of `O=C(Nc1ccc(N2C(=O)c3ccccc3C2=O)c(Cl)c1)c1ccno1`, in series [1], the EC50 was > 10 µM. Same read-out and setting: for `O=C(Nc1ccc(N2C(=O)c3ccccc3C2=O)c(Cl)c1)c1cnco1` the value was > 10 µM; for `O=C(Nc1ccc(N2C(=O)c3ccccc3C2=O)c(Cl)c1)c1ncco1`, > 10 µM.

`O=C(Nc1ccc(N2C(=O)c3ccccc3C2=O)c(Cl)c1)c1cnc[nH]1`: in series [1], the EC50 is > 10 µM. For `Cc1ccoc1C(=O)Nc1ccc(NC(=O)c2cc(Cl)ccc2C(=O)O)c(Cl)c1`, the Drug metabolism entry in the series with Plasma [3] and in the series with Plasma [4] was “metabolite_detected” throughout. As for `O=C(Nc1ccc(N2C(=O)c3ccccc3C2=O)c(Cl)c1)C1CCCO1` (stereo unspecified), in series [1], the EC50 was > 10 µM.

`O=C(Nc1ccc(N2C(=O)c3ccccc3C2=O)c(Cl)c1)c1coc2ccccc12`: the EC50 in series [1] is > 10 µM. Turning to `Cc1ccoc1C(=O)Nc1ccc(N2C(=O)c3cccc(Cl)c3C2=O)c(Cl)c1`, the EC50 is 1.14 µM in series [5] (read-out: EC50) and 0.033 µM in series [1]. For the same compound, the results for the %max in series [6] and in series [2] were 163% and 91%, respectively. In addition, the Ratio EC50 in the series listed under Homo sapiens was determined as 34.5. Turning to `CS(=O)(=O)c1ccc(C(=O)Nc2ccc(N3C(=O)c4ccccc4C3=O)c(Cl)c2)o1`, the EC50 in series [1] was > 10 µM. Further, the %max in series [2] worked out at 35%. Regarding `Cc1ccoc1C(=O)Nc1ccc(N2C(=O)c3ccccc3C2=O)c(Cl)c1`, the EC50 in series [1] was determined as 0.097 µM. Besides, the %max in series [2] was 118%. In the case of `Cc1ccoc1C(=O)Nc1ccc(N)c(Cl)c1`, the Drug metabolism entry with Plasma [3] and in the series on Plasma [4] was “metabolite_detected” in each case.

The record behind these values is ChEMBL document CHEMBL3627606, “Development of Novel, CNS Penetrant Positive Allosteric Modulators for the Metabotropic Glutamate Receptor Subtype 1 (mGlu1), Based on an N-(3-Chloro-4-(1,3-dioxoisoindolin-2-yl)phenyl)-3-methylfuran-2-carboxamide Scaffold, That Potentiate Wild Type and Mutant mGlu1 Receptors Found in …” (J Med Chem, 2015).
